Series [1] deals with HT-29. The series is described as follows: Induction of apoptosis in human HT-29 cells assessed as increase in accumulation at sub-G1 phase at 1 uM after 48 hrs by flow cytometry. The class given is functional. In outline: (§1)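 HT-29 cells were exposed to vehicle or 1, 5 or 10 μM compound for 6, 12, 24 or 48 h. Floating and attached cells were collected, fixed in 70% ethanol and treated with 0.1% Triton X-100. They were stained with PI at 50 μg/mL plus RNaseA at 50 μg/mL for 30 min at room temperature in the dark. FL2 DNA content was read on 10000 cells by flow cytometry. The sub-G1 fraction was taken as apoptotic.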
(In general: A flow cytometer gives signals particle by particle.)

The test system of series [2] is HT-29. The series is described as follows: Induction of apoptosis in human HT-29 cells assessed as decrease in accumulation at G0/G1 phase at 1 uM after 48 hrs by flow cytometry. The format is functional, cell-based. In outline:
as §1

Series [3] relates to HT-29. The series is described as follows: Induction of apoptosis in human exponentially growing HT-29 cells. The format is functional, cell-based. The following applies: TDE = time-dependent effect.
The test system of series [4] is HT-29. The series is described as follows: Induction of apoptosis in human HT-29 cells assessed as morphological changes at 0.25 ug/mL after 24 hrs by immunostaining. The class given is functional, cell-based. The procedure, abridged: (§2)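 SKOV3 and HT-29 cells were treated with 0.25 or 5 μg/mL for 24 h. Cell morphology was assessed by microscopy after fixation in 4% formaldehyde and Hoechst 33342 staining (10 μg/mL), against an untreated control.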

In series [5] the test system is SK-OV-3. The series is described as follows: Induction of apoptosis in human SKOV3 cells assessed as morphological changes at 0.25 ug/mL after 24 hrs by immunostaining. The format is functional, cell-based. The procedure, abridged:
as §2

In series [6] the test system is HT-29. The series is described as follows: Induction of apoptosis in human HT-29 cells assessed as morphological changes at 5 ug/mL after 24 hrs by immunostaining. The class given is functional, cell-based. The procedure, abridged: as §2
The subject of series [7] is SK-OV-3. The series is described as follows: Induction of apoptosis in human SKOV3 cells assessed as apoptotic cells at 5 ug/mL after 24 hrs by annexin V/propidium iodide-based flow cytometry. The format is functional. In outline: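 SKOV-3 or HT-29 cells (1-5 × 10^6 cells/mL) were incubated with 0, 5 or 10 μg/mL compound for 24 h. They were then washed and stained with EGFP-Annexin V/PI and analysed immediately by flow cytometry. Annexin V+/PI− cells were scored as apoptotic; PI-permeant cells were scored as necrotic.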

The test system of series [8] is HT-29. The series is described as follows: Antitumor activity against human HT-29 cells xenografted in athymic BALB/c nude mouse at 75 mg/kg, ip for 10 days measured after 30 days relative to placebo control. The following applies: route intraperitoneal. The format is functional. In outline: (§3)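 Female athymic BALB/c nude mice (35-40 days old, 18-22 g). HT-29 tumours first grown from 1 × 10^7 cells injected s.c. in the axillary fossa, then excised and transplanted. Treatment started at 100-300 mm3. Groups of n=6 were dosed i.p. daily in 400 μL: saline for 10 days, 5 mg/kg for 2 days, or 75/150 mg/kg for 10 days. Caliper volume was V=1/2·a·b². Values are relative to start volume, compared with placebo by Student's t test, and mice were killed on day 30.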
For orientation: In xenograft studies the graft and the host belong to different species.

Series [9] relates to HT-29. The series is described as follows: Antitumor activity against human HT-29 cells xenografted in athymic BALB/c nude mouse at 150 mg/kg, ip for 10 days measured after 30 days relative to placebo control. The format is functional. The following applies: route intraperitoneal. The procedure, abridged: as §3
The subject of the next series is Mus musculus. The series is described as follows: Toxicity in athymic BALB/c nude mouse xenografted with human HT-29 cells assessed as morbidity at 150 mg/kg, ip for 10 days measured after 30 days. The class given is organism-based. Also on record: dose 150 mg/kg, route intraperitoneal. As to conditions: in vivo, 720 h. The procedure, abridged:
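Nude mouse HT-29 xenograft model as above: female athymic BALB/c, 18-22 g, n=6 per group. Dosing was i.p. daily in 400 μL for 10 consecutive days at 75 or 150 mg/kg, with saline controls. Body weight and tumour volume were recorded every 4 days, and the study ended on day 30. Weights were compared with controls by Student's t test.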

A short description of series [10]: Cytotoxicity against estrogen receptor-negative human […] cells expressing p53 mutant after 48 hrs by SRB assay. The format is functional, cell-based. In outline:
(§4)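 Cell lines came from CCRC, Taiwan. Cells were seeded at about 5 × 10^3 per well and left overnight. They were then given serum-free medium containing 0-10 μM compound (0.08-10 μM serial dilutions) for 48 h at 37 °C. Cells were fixed with TCA (10% final), stained with SRB (0.4% final), and the dye was dissolved in 10 mM Tris with A515 read. IC50 was taken from a fitted log concentration-response curve.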
A general note: Sulforhodamine B stains cellular protein and so reports cell mass.

For the next series, the system named is A549. The series is described as follows: Cytotoxicity against human A549 cells expressing wild type p53 after 48 hrs by SRB assay. The format is functional, cell-based. The following applies: A549, 48 h. In outline:
as §4

A further series deals with HepG2. The series is described as follows: Cytotoxicity against human HepG2 cells expressing wild type p53 after 48 hrs by SRB assay. The class given is functional, cell-based. As to conditions: HepG2, 48 h. In outline:
as §4

The test system of another series is KB. The series is described as follows: Cytotoxicity against human KB cells after 48 hrs by MTT assay. The class given is functional, cell-based.
The next series relates to A2780. The series is described as follows: Cytotoxicity against human A2780 cells after 48 hrs by MTT assay. As to conditions: A2780, 48 h. The format is functional, cell-based.
The test system of another series is AGS. The series is described as follows: Cytotoxicity against human AGS cells expressing wild type p53 after 48 hrs by SRB assay. The class given is functional, cell-based. In outline: as §4
Series [11] deals with HT-29. The series is described as follows: Cytotoxicity against human HT-29 cells assessed as inhibition of anchorage-dependent colony formation at 5 uM after 14 days. The format is functional, cell-based. In outline:
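HT-29 cells were plated at 500 per well and allowed to attach for 24 h. They were then exposed continuously to compound or DMSO for 14 days, with medium replaced every 72 h. Colonies were fixed in 1% formaldehyde/PBS and stained with 0.1% crystal violet.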

Series [12] concerns HT-29. The series is described as follows: Cytotoxicity against human HT-29 cells after 48 hrs by MTT assay. The class given is functional, cell-based. As to conditions: HT-29, 48 h. The procedure, abridged: (§5)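 Cells were seeded at about 5 × 10^3 per well, then given serum-free medium containing 0-10 μM test compound for 48 h at 37 °C. MTT was added at 0.5 mg/mL final for 4 h at 37 °C. Formazan was dissolved in DMSO and OD570 read. IC50 values (50% cell death) came from a fitted log concentration-response curve.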

Series [13] deals with SK-OV-3. The series is described as follows: Cytotoxicity against human SKOV3 cells after 48 hrs by MTT assay. The class given is functional, cell-based. The following applies: SK-OV-3, 48 h. In outline:
as §5

Series [14] concerns SK-OV-3. The series is described as follows: Reduction in topoisomerase 1 expression in human SKOV3 cells by immunocytochemistry. The format is functional, cell-based. The procedure, abridged: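 HT-29 and SKOV-3 cells were grown on slides and treated with compound at several concentrations, with an untreated control. Cells were fixed and permeabilised, and endogenous peroxidase was quenched with 0.3% H2O2/methanol. After blocking with 10% goat serum, slides were stained with anti-Top I (1:100, 10 h), then biotinylated secondary and avidin-biotin-HRP, and developed with DAB.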

Activity, GI50 and IC50 data for 1 molecule are collected here from ChEMBL document CHEMBL1153527, “Discovery of a novel series of quinolone and naphthyridine derivatives as potential topoisomerase I inhibitors by scaffold modification” (J Med Chem, 2009).

Broadly, the GI50 is the concentration giving 50% growth inhibition. A low value points to greater sensitivity of the cells. One may read the IC50 as the concentration that gives 50% inhibition. Lower therefore signals greater potency in that assay.

Converted amounts (≈) assume the structure as drawn. The source made the active and inactive calls. No cut-off for these calls is given here.

With `CCn1cc(-c2nc3ccc([N+](=O)[O-])cc3o2)c(=O)c2cc(F)c(N3CCNC(C)C3)c(F)c21` (centres undefined), the Activity was 35.5% in the series with HT-29 [1]; “tde” in the series on HT-29 [3]; 7.4% in the series with SK-OV-3 [7]; 52% with HT-29 [8]; 65% in the series with HT-29 [9]; “Non-toxic” with Mus musculus. Also, the Activity entry in the series with SK-OV-3 [14] was “Dose-dependent effect”. The outcome in the series on HT-29 [2], in the series with HT-29 [4], with SK-OV-3 [5], in the series with HT-29 [6] and with HT-29 [11] was Active. Also, the concentration for 50% growth inhibition (GI50) in series [10] worked out at 0.7 µM; in the series with A549, 0.8 µM; in the series with HepG2 it was 2.8 µM; in the series with AGS, 0.7 µM. Further, the IC50 in series [10] was found to be 3.1 µM; with A549 it was 1.5 µM; in the series on HepG2, 4.5 µM; in the series with KB it was 0.6 µM; with A2780, 0.2 µM; in the series with AGS, 3.5 µM. Moreover, the IC50 in the series on HT-29 [12] was found to be 0.37 mg/L (≈ 0.788 µM); in the series with SK-OV-3 [13], 0.55 mg/L (≈ 1.17 µM).
